What all share (assay type): functional
The test system of test [1] is A-375. Put plainly: Cell cycle arrest in human A375 cells assessed as accumulation at G2/M phase at 4 uM after 24 hrs using propidium iodide staining by FACS. Put shortly: (§1)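 Treated A375 cells (24 h) were harvested with trypsin-EDTA and fixed in ice-cold 70% ethanol (4 °C, 30 min). After a PBS wash, they were incubated with 1 mg/mL RNase A (37 °C, 30 min) and stained with propidium iodide solution containing trisodium citrate and Triton X-100. DNA content was measured by flow cytometry on 20,000 events. Controls were DMSO-treated.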

Test [2] deals with A-375. The test can be described thus: Cell cycle arrest in human A375 cells assessed as accumulation at G0/G1 phase at 4 uM after 24 hrs using propidium iodide staining by FACS. Put shortly: as §1
The subject of test [3] is A-375. Put plainly: Cell cycle arrest in human A375 cells assessed as accumulation at S phase at 4 uM after 24 hrs using propidium iodide staining by FACS. Put shortly: as §1
In the next test the test system is ZR-75-1. The test can be described thus: Anticancer activity against human ZR-75-1 cells after 48 hrs by SRB assay. To be noted: ZR-75-1, 48 h. Put shortly:
(§2)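 Cells grown in RPMI 1640 with 10% FBS and 2 mM L-glutamine, plated at densities set by doubling time, and preincubated 24 h at 37 °C, 5% CO2. Compounds were tested at four concentrations (0.1, 1, 10, 100) in triplicate wells with 48 h continuous exposure. Cells were fixed with cold TCA (10% final, 60 min, 4 °C) and stained with 0.4% SRB in 1% acetic acid (20 min, RT). Dye was eluted with 10 mM Trizma base and read at 540 nm (690 nm reference). Percent growth is relative to control wells, plate by plate.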

A further test deals with KB. Put plainly: Anticancer activity against human KB cells after 48 hrs by SRB assay. Put shortly:
(§3)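 Grown in RPMI 1640 with 10% FBS and 2 mM L-glutamine at 37 °C, 5% CO2. Seeded at densities set by doubling time, then preincubated 24 h. Continuous 48 h drug exposure at four concentrations (0.1, 1, 10, 100), triplicate wells. Fixed with cold TCA (final 10%) at 4 °C, 60 min. Stained with 0.4% SRB in 1% acetic acid, eluted with 10 mM Tris base, read at 540/690 nm. Percent growth versus control wells.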

The next test deals with A2780. The test can be described thus: Anticancer activity against human A2780 cells after 48 hrs by SRB assay. As to conditions: A2780, 48 h. The method, boiled down: as §3
Another test concerns SiHa. The test can be described thus: Anticancer activity against human SiHa cells after 48 hrs by SRB assay. Put shortly:
as §2

Counter-ions that a name gives are not always drawn.

Take `COc1cc(C2=NOC(c3cc(OC)c(OC)c(OC)c3)C2)ccc1O` (centres undefined): the Activity with A-375 [1] came out at 1.82%; in the test on A-375 [2] it was 82.59%; in the test with A-375 [3] it was 15.59%.
For `COc1ccc(C2CC(c3cc(OC)c(OC)c(OC)c3)=NO2)cc1OCCCOc1cc2c(cc1OC)C(=O)N1CCC[C@H]1C=N2` (some centres undefined), the GI50 is 130 nM in the test with ZR-75-1, 160 nM with KB, 150 nM with A2780 and 180 nM in the test with SiHa.
The like results for `COc1ccc(-c2cc(-c3cc(OC)c(OC)c(OC)c3)on2)cc1OCCCCCOc1cc2c(cc1OC)C(=O)N1CCC[C@H]1C=N2` were, in that order, less than 100 nM, 130 nM, 120 nM and 130 nM.
The like results for `COc1cc2c(cc1OCCCCCOc1c(OC)cc(-c3cc(-c4cc(OC)c(OC)c(OC)c4)on3)cc1OC)N=C[C@@H]1CCCN1C2=O` were, in that order, 100 nM, 160 nM, 140 nM and 160 nM.
For the compound `COc1cc2c(cc1OCCCCCOc1c(OC)cc(C3CC(c4cc(OC)c(OC)c(OC)c4)=NO3)cc1OC)N=C[C@@H]1CCCN1C2=O` (some centres undefined), the 50% growth inhibitory concentration (GI50) in the test on ZR-75-1 came out at 180 nM; in the test with KB it was 180 nM; in the test with A2780 it was 150 nM; with SiHa, 180 nM.
As to `COc1cc2c(cc1OCCCCOc1c(OC)cc(C3CC(c4cc(OC)c(OC)c(OC)c4)=NO3)cc1OC)N=C[C@@H]1CCCN1C2=O` (some centres undefined), the GI50 was determined as 150 nM in the test on ZR-75-1, 180 nM in the test on KB, 150 nM in the test on A2780 and 170 nM in the test with SiHa.
On to `COc1cccc2c1C(=O)c1c(O)c3c(c(O)c1C2=O)C[C@@](O)(C(=O)CO)C[C@@H]3O[C@H]1C[C@H](N)[C@H](O)[C@H](C)O1` [DOXORUBICIN HYDROCHLORIDE], for which the GI50 in the test on ZR-75-1 is less than 100 nM; in the test with KB, 160 nM; in the test with A2780 it was less than 100 nM; in the test on SiHa, 1900 nM.
As for `COc1ccc(-c2cc(-c3cc(OC)c(OC)c(OC)c3)on2)cc1OCCCCOc1cc2c(cc1OC)C(=O)N1CCC[C@H]1C=N2`, the GI50 in the test on ZR-75-1 worked out at 100 nM; with KB, 150 nM; in the test with A2780, 140 nM; in the test on SiHa, 150 nM.
`COc1cc2c(cc1O)N=C[C@@H]1CCCN1C2=O`: the Activity was found to be 1.33% in the test on A-375 [1], 88.05% in the test with A-375 [2] and 10.62% with A-375 [3]. Moreover, the 50% growth inhibitory concentration (GI50) with KB was found to be 170 nM; with A2780, 140 nM; with SiHa, 170 nM.
Take `COc1cc2c(cc1OCCCOc1c(OC)cc(-c3cc(-c4cc(OC)c(OC)c(OC)c4)on3)cc1OC)N=C[C@@H]1CCCN1C2=O`: the GI50 in the test on ZR-75-1 came out at 180 nM; with KB it was 150 nM; with A2780 it was 130 nM; with SiHa, 150 nM.
In the case of `COc1ccc(C2CC(c3cc(OC)c(OC)c(OC)c3)=NO2)cc1OCCCCCOc1cc2c(cc1OC)C(=O)N1CCC[C@H]1C=N2` (some centres undefined), the GI50 in the test on ZR-75-1 is 120 nM; with KB, 160 nM; in the test on A2780, 140 nM; in the test on SiHa it was 160 nM.
Turning to `COc1ccc(-c2cc(-c3cc(OC)c(OC)c(OC)c3)on2)cc1OCCCOc1cc2c(cc1OC)C(=O)N1CCC[C@H]1C=N2`, the concentration for 50% growth inhibition (GI50) was 130 nM in the test with ZR-75-1, 170 nM in the test on KB, 150 nM in the test on A2780 and 150 nM in the test on SiHa.

For the origin of these results see ChEMBL document CHEMBL1240422, “Design, synthesis and biological evaluation of 3,5-diaryl-isoxazoline/isoxazole-pyrrolobenzodiazepine conjugates as potential anticancer agents” (2010).
